Published values of several laboratories.
Target: Serine/threonine-protein kinase N1 (PKN1, Homo sapiens, UniProt Q16512)

Compound | effect on | mode | technique | concentration | quantity | value
Nc1ncc(-c2nc(N3CCOCC3)nc(N3CCOCC3)n2)c(C(F)F)n1 | binding |  | competition with immobilised ligand | 10 µM | remaining binding | 49%
Cc1n[nH]c2ccc(-c3cncc(OC[C@@H](N)Cc4c[nH]c5ccccc45)c3)cc12 | enzyme activity | inhibitor |  | 1 µM | activity vs control | -1%
Cn1cc(-c2cccc(N3CCc4c(sc5c4CC(C)(C)C5)C3=O)c2CO)cc(Nc2ccncn2)c1=O | enzyme activity | inhibitor |  | 1 µM | inhibition | 1%
Cn1cncc1[C@@](O)(COc1ccc(C#N)cc1-c1ccc(OC(F)(F)F)cc1)c1ccc(C#N)cc1 | cell-free assay |  | competition with immobilised ligand | 1 µM | remaining binding | 100%
Cc1ccccc1-n1c(Cn2cnc3c(N)ncnc32)nc2cccc(C)c2c1=O | enzyme activity | inhibitor |  | 1 µM | activity vs control | 81%
COc1ncccc1-c1cnn2ccc(N3CCN(C(=O)OC(C)C)CC3)nc12 | binding |  | competition with immobilised ligand | 1 µM | remaining binding | 90%
CC(C)(C)c1cc(C=C(C#N)C#N)cc(Br)c1O | enzyme activity | inhibitor |  | 0.5 µM | remaining activity | 94.5%
O=c1[nH]c2ccc(Cl)cc2c(N[C@@H]2CN3CCC2CC3)c1-c1nc2ccccc2[nH]1 | enzyme activity | inhibitor |  | 1 µM | activity vs control | -1%
O=c1[nH]c2ccccc2n1C1CCN(Cc2ccc(-c3[nH]c4cc5ncnc5cc4nc3-c3ccccc3)cc2)CC1 | cell-free assay |  |  | 0.5 µM | remaining signal | 90.3%
N#CC1(c2ccccn2)CCN(Cc2cc(C(=O)O)c(=O)n3ccccc23)CC1 | cell-free assay |  | competition with immobilised ligand | 1 µM | remaining binding | 100%
Cn1cc(-c2cc(F)cc(N3CCn4c(cc5c4CCCC5)C3=O)c2CO)cc(Nc2ccc(N3CCN(C4COC4)CC3)cn2)c1=O | enzyme activity | inhibitor |  | 0.1 µM | inhibition | 11%
